According to ChEMBL document CHEMBL3351249, “Potent cholesteryl ester transfer protein inhibitors of reduced lipophilicity: 1,1'-spiro-substituted hexahydrofuroquinoline derivatives” (J Med Chem, 2014):

Key:
Mus musculus = assay: Increase in HDL-cholesterol in hemizygous human CETP transgenic mouse at 10 mg/kg, po dosed for 5 consecutive days; format: functional
Procedure, shortened: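 Male hemizygous hCETP or hCETP/hApoB100 transgenic mice, 26−30 weeks, chow-fed. Compound suspended in 0.5% aqueous hydroxyethylcellulose, oral gavage each morning for 5 or 14 days. EDTA blood taken 7 h post-dose (fed for 5-day, after 4 h fast for 14-day) from vena facialis under isoflurane. HDL/LDL cholesterol measured on Cobas Integra 400 Plus. Mean ± SEM, one-way ANOVA with Bonferroni.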

Plasma [1] = assay: Plasma concentration in hemizygous human CETP transgenic mouse at 10 mg/kg, po dosed for 5 consecutive days measured on day 5 and day 7 post dose; format: ADME, organism-based; design: dose 10 mg/kg, route oral; settings: in vivo
Plasma [2] = assay: Drug concentration in plasma of hemizygous human CETP transgenic mouse at 10 mg/kg, po dosed for 5 consecutive days measured on day 3 after cessation of drug treatment; format: ADME, organism-based; design: dose 10 mg/kg, route oral; settings: in vivo
Procedure, shortened: (§1)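 Male hCETP transgenic mice given oral doses for 5 days in 0.5% hydroxyethylcellulose. Tissues and plasma collected at day 3 and day 21 after the last dose. Fat diluted 6:1 with acetonitrile and homogenized. Analysis by LC/MS/MS on a C18 column with QCs at 4.0−1000 nM, accepted within 30% of target.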

Muscle tissue [3] = assay: Drug concentration in muscle of hemizygous human CETP transgenic mouse at 10 mg/kg, po dosed for 5 consecutive days measured on day 3 after cessation of drug treatment; format: ADME, organism-based; design: dose 10 mg/kg, route oral; settings: in vivo; procedure, shortened: as §1
Liver = assay: Drug concentration in liver of hemizygous human CETP transgenic mouse at 10 mg/kg, po dosed for 5 consecutive days measured on day 3 after cessation of drug treatment; format: ADME, organism-based; design: dose 10 mg/kg, route oral; settings: in vivo; procedure, shortened: as §1
Kidney [4] = assay: Drug concentration in kidney of hemizygous human CETP transgenic mouse at 10 mg/kg, po dosed for 5 consecutive days measured on day 3 after cessation of drug treatment; format: ADME, organism-based; design: dose 10 mg/kg, route oral; settings: in vivo; procedure, shortened: as §1
[5] = Drug concentration in testes of hemizygous human CETP transgenic mouse at 10 mg/kg, po dosed for 5 consecutive days measured on day 3 after cessation of drug treatment; format: ADME, organism-based, Testis; design: dose 10 mg/kg, route oral; settings: in vivo; procedure, shortened: as §1
[6] = Drug concentration in adipose fat of hemizygous human CETP transgenic mouse at 10 mg/kg, po dosed for 5 consecutive days measured on day 3 after cessation of drug treatment; format: ADME, organism-based, Adipose tissue; design: dose 10 mg/kg, route oral; settings: in vivo; procedure, shortened: as §1
Muscle tissue [7] = assay: Drug concentration in muscle of hemizygous human CETP transgenic mouse at 10 mg/kg, po dosed for 5 consecutive days measured on day 21 after cessation of drug treatment; format: ADME, organism-based; design: dose 10 mg/kg, route oral; settings: in vivo; procedure, shortened: as §1
Kidney [8] = assay: Drug concentration in kidney of hemizygous human CETP transgenic mouse at 10 mg/kg, po dosed for 5 consecutive days measured on day 21 after cessation of drug treatment; format: ADME, organism-based; design: dose 10 mg/kg, route oral; settings: in vivo; procedure, shortened: as §1
[9] = Drug concentration in testes of hemizygous human CETP transgenic mouse at 10 mg/kg, po dosed for 5 consecutive days measured on day 21 after cessation of drug treatment; format: ADME, organism-based, Testis; design: dose 10 mg/kg, route oral; settings: in vivo; procedure, shortened: as §1
[10] = Drug concentration in adipose fat of hemizygous human CETP transgenic mouse at 10 mg/kg, po dosed for 5 consecutive days measured on day 21 after cessation of drug treatment; format: ADME, organism-based, Adipose tissue; design: dose 10 mg/kg, route oral; settings: in vivo; procedure, shortened: as §1
[11] = Terminal elimination half life in healthy human administered as single oral dose; format: ADME, organism-based; settings: in vivo, read-out: beta t1/2 (converted)

For `COc1cc(F)c(C(C)C)cc1-c1ccc(C(F)(F)F)cc1CN1C(=O)O[C@H](c2cc(C(F)(F)F)cc(C(F)(F)F)c2)[C@@H]1C` [ANACETRAPIB], the Activity (Mus musculus) was 50.5%, the concentration (Plasma [1]) was 507 nM and the Drug uptake (Plasma [2]) was “Active”. For the same compound, the Drug uptake (Muscle tissue [3]) was “Active”, the Drug uptake (Liver) was “Active” and the Drug uptake (Kidney [4]) was “Active”. The Drug uptake [5] was “Active”, the Drug uptake [6] was “Active” and the Drug uptake (Muscle tissue [7]) was “Active”. For the same compound, the Drug uptake (Kidney [8]) was “Active”, the Drug uptake [9] was “Active” and the Drug uptake [10] was “Active”. It also gave a half-life [11] of 83 h.
